Our source for the Ki and inhibition values is ChEMBL document CHEMBL3627611, “Carbonic anhydrase inhibitors: Design, synthesis, kinetic, docking and molecular dynamics analysis of novel glycine and phenylalanine sulfonamide derivatives” (Bioorg Med Chem, 2015).

What is called Ki is the dissociation constant of the complex between target and ligand, obtained from inhibition or displacement.

SMILES strings stand for the structures. The source made the active and inactive calls. The calls are words filed in the database; no cut-off is given here.

In assay [1] the target is T1, Carbonic anhydrase 1 (Homo sapiens, UniProt P00915). The assay can be described thus: Inhibition of cytosolic carbonic anhydrase 1 esterase activity isolated from human erythrocytes using 4-nitrophenylacetate as substrate measured over 3 mins by spectrophotometric analysis. A digest of the protocol: (§1)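 Esterase activity followed at 348 nm as 4-nitrophenylacetate (3 mM stock) converts to 4-nitrophenylate, 3 min at 25 °C, in 0.05 M Tris–SO4 pH 7.4. Blank without enzyme; uninhibited control = 100%. Several inhibitor concentrations, each in triplicate; KI from activity-versus-[inhibitor] plots via Cheng–Prusoff.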
Target sequence in this assay (P00915 whole entry): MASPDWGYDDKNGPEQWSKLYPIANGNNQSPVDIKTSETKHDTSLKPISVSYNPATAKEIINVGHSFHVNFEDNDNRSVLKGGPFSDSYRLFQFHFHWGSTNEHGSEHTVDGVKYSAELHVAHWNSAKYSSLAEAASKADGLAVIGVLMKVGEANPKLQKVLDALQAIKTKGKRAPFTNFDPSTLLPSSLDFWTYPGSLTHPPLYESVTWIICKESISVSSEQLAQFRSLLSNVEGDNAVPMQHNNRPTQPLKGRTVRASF

In assay [2] the target is T1, Carbonic anhydrase 1. The assay is described as follows: Competitive inhibition of cytosolic carbonic anhydrase 1 esterase activity isolated from human erythrocytes in presence of 4-nitrophenylacetate. The procedure, abridged:
as §1
Target sequence in this assay (P00915 2-261 limits assumed): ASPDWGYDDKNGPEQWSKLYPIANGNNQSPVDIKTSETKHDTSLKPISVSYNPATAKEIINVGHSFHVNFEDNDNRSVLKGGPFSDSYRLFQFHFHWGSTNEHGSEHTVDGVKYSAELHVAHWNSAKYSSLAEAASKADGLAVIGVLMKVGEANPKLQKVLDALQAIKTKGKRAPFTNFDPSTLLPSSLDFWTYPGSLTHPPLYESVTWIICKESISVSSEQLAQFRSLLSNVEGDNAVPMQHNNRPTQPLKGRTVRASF

The next assay addresses Carbonic anhydrase 2 (Homo sapiens, UniProt P00918). The assay can be described thus: Inhibition of cytosolic carbonic anhydrase 2 esterase activity isolated from human erythrocytes using 4-nitrophenylacetate as substrate measured over 3 mins by spectrophotometric analysis.

Turning to `Cc1ccc(S(=O)(=O)NCC(=O)O)cc1`, the Ki at Carbonic anhydrase 1 [1] is 120 µM; at Carbonic anhydrase 2, 144 µM. Also, the inhibition result at Carbonic anhydrase 1 [2] is “Active”.
For `Cc1ccc(S(=O)(=O)N[C@@H](Cc2ccccc2)C(=O)O)cc1`, the Ki on Carbonic anhydrase 1 [1] was 315 µM; on Carbonic anhydrase 2, 104 µM. Further, the inhibition result on Carbonic anhydrase 1 [2] is “Active”.
`COC(=O)CNS(=O)(=O)c1ccc(C)cc1`: the Ki at Carbonic anhydrase 1 [1] is 106 µM; at Carbonic anhydrase 2 it was 56.4 µM. For the same compound, at Carbonic anhydrase 1 [2], the inhibition entry was “Active”.
For the compound `Cc1ccc(S(=O)(=O)NCC(=O)N2CCCCC2)cc1`, on Carbonic anhydrase 2, the affinity, expressed as Ki, was 19.3 µM.
At Carbonic anhydrase 1 [1], `Cc1ccc(S(=O)(=O)N[C@@H](Cc2ccccc2)C(=O)N2CCCCC2)cc1` returned a Ki of 100 µM. Besides, the inhibition result at Carbonic anhydrase 1 [2] was “Active”.
For `Cc1ccc(S(=O)(=O)NCC(=O)OCc2ccccc2)cc1`, in that order: 29.6 µM and “Active”.
`Cc1ccc(S(=O)(=O)N[C@@H](Cc2ccccc2)C(=O)OCc2ccccc2)cc1` showed a Ki at Carbonic anhydrase 1 [1] of 14.7 µM. Moreover, the inhibition entry at Carbonic anhydrase 1 [2] was “Active”.
The corresponding values for `COC(=O)[C@H](Cc1ccccc1)NS(=O)(=O)c1ccc(C)cc1` are 63.7 µM and “Active”.
